Screening results (PubChem BioAssay)
The list is not random: actives were taken first. Their share in the collection is about 1.9%.
RanGTP-Impb inh: inhibitors of RanGTP-importin-beta interaction, primary screen, biochemical, FRET, CFP-Ran, YFP-importin-beta, homogeneous. cell-free CFP-Ran/YFP-importin-beta FRET ratio. inhibition, % (no concentration beside the values). hit rate 1.1% among 300,000;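 active = more than half of the replicate wells show a fall in the fluorescence ratio signal beyond about 16%, limit read from the data, passing the limit was not always enough; inconclusive = exactly half of the replicate wells pass the set limit; inactive = fewer than half of replicates pass the limit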
CaV13 FRET inh: Disruptors of the CACNA1D IQ motif to Ca2+-dependent inactivation inhibitor domain association, primary screening, Förster resonance energy transfer in intact living … | HEK cells, CFP/YFP FRET ICDI-IQ, plate reader, 10 min; percent FRET-ratio fall versus neutral wells | inhibition, % at 12.3 µM | hit rate 0.098% among 340,000;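 active = mean replicate inhibition of at least 30% and at least 1% of replicates passing that level; inconclusive = only one of the two criteria is met; inactive = neither criterion is met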
Runt-SMMHC FRET: inhibitors of RUNX1 Runt–CBFb-SMMHC binding, primary screen, biochemical, FRET, Cerulean-Runt, Venus-CBFb-SMMHC, uHTS; inhibition, % at 20 µM; AID 1434, 2008; Runt-related transcription factor 1 (Homo sapiens) + Core-binding factor subunit beta …; Cerulean-Runt/Venus-CBFb-SMMHC FRET ratio 530/480, 1 h; hit rate 0.74% among 220,000;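 active = mean inhibition across duplicate retests at 20 µM reaching about 50%, limit read from the data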;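 note: inhibitors lower the FRET ratio by blocking Runt binding to CBFb-SMMHC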
LANA-H2B inh: blockers of LANA interaction with H2A/H2B – biochemical, FP readout, HTS, primary screen; inhibition, % (no concentration beside the values); hit rate 0.6% among 320,000; Protein LANA1 (Human herpesvirus 8 type P (isolate GK18)), Q9QR71; cell-free LANA-H2A/H2B peptide, fluorescence polarization; AID 2629, 2010; in the data active = inhibition mostly above about 10%, no sharp cut-off; inactive = mostly below about 6.7%
Runt-CBFb FRET: inhibitors of RUNX1 Runt–CBFb binding, primary screen, biochemical, FRET, Cerulean-Runt, Venus-CBFb, uHTS; Runt-related transcription factor 1 (Homo sapiens) + Core-binding factor subunit beta …; Cerulean-Runt/Venus-CBFb FRET ratio 530/480, 1 h; inhibition, % at 20 µM; hit rate 0.46% among 220,000; AID 1496, 2009;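 active = inhibition over about 50% at 20 µM in the single-dose screen, limit read from the data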
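Buffer or medium: Tris pH 7.5 buffer with BSA. Assay system: Cerulean-labeled Runt domain protein. Amount: each fluorescent fusion protein 100 nM. Read-out basis: loss of energy transfer signal. Incubation: 1 h compound exposure, room temperature. Probe or stimulus: Venus-CBFb binding partner, 100 nM. Detection: FRET, excitation 422 nm, emission at 530 and 480 nm.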
HDAC3 inhib: HDAC3 deacetylase inhibitors, primary screen, biochemical, fluorescence, cell-free homogeneous; hit rate 0.15% among 320,000; Histone deacetylase 3 (Homo sapiens), O15379; AID 2718, 2010; recombinant HDAC3, fluorogenic peptide/trypsin coupled; inhibition, % at 8.3 µM; in the data active = inhibition above about 26%, passing the limit was not always enough; inconclusive = no clear call, values can overlap the other calls
Each line names hits and unclear results; the compound was inactive in the other large screens.

CC1(C)CC(=O)C=C(Nc2ccc(F)cc2)C1	RanGTP-Impb inh 27.3
O=C(CSc1cccc[n+]1[O-])Nc1ccccc1Oc1ccccc1	LANA-H2B inh active
C/C(=N\Nc1cc(N2CCOCC2)ncn1)c1ccccc1	none (no result: Runt-SMMHC FRET, Runt-CBFb FRET)
COc1ccc(-c2ccc3oc(-c4ccsc4)c(-c4ccc(Br)nc4)c3c2)cc1	none (no result: RanGTP-Impb inh, CaV13 FRET inh, Runt-SMMHC FRET, Runt-CBFb FRET)
O=C(O)CCCC(=O)N1CCN(c2nc(-c3ccccc3Cl)c3cc(Br)ccc3n2)CC1	RanGTP-Impb inh 35 (no result: Runt-SMMHC FRET, Runt-CBFb FRET)
Cc1cccn2c(=O)c(/C=C(\C#N)C(=O)NC3CCS(=O)(=O)C3)c(N3CCC(C)CC3)nc12 (stereo not given)	RanGTP-Impb inh 84, Runt-SMMHC FRET 63
CCCCCn1c(=O)c(C(=O)c2ccccc2)nc2ccccc21	none (no result: Runt-CBFb FRET)
COc1ccccc1NC(=O)C(C)OC(=O)C1COc2ccccc2O1 (stereo not given)	LANA-H2B inh 20.6 (no result: RanGTP-Impb inh, Runt-SMMHC FRET, Runt-CBFb FRET)
CC(=O)c1sc2nc(-c3ccc(C)cc3)c3c(c2c1N)CCCC3	RanGTP-Impb inh 66
CCOC(=O)C1CCCN(C(=O)c2cc(CN3C(=O)c4ccccc4C3=O)ccc2OC)C1 (stereo not given)	RanGTP-Impb inh inconclusive, LANA-H2B inh 27.8 (no result: Runt-SMMHC FRET, Runt-CBFb FRET)
CCN(CC)S(=O)(=O)c1ccc2c(c1)N(CC(=O)NCCN1CCOCC1)C(=O)CO2	none (no result: Runt-SMMHC FRET, LANA-H2B inh, Runt-CBFb FRET, HDAC3 inhib)
CCCCCNC(=O)C(C#N)c1nc2ccccc2nc1N1CCCC1 (stereo not given)	RanGTP-Impb inh 20 (no result: CaV13 FRET inh)
COCCNC(=O)C(=O)NNC(=O)COc1ccc(OC)cc1	LANA-H2B inh 20
Cc1ccccc1C(=O)NNc1ncnc2c1cnn2C	LANA-H2B inh 26
c1ccc(CCNc2ccnc3cc4ccccc4cc23)cc1	RanGTP-Impb inh 152, Runt-SMMHC FRET 93 (no result: LANA-H2B inh, HDAC3 inhib)
CCN(CC)c1nc2ccccc2nc1C(C#N)C(=O)NCCc1ccccc1 (stereo not given)	RanGTP-Impb inh 51.7, Runt-SMMHC FRET 58.8
CC(=O)Cc1nsc(NC(=O)c2ccc(-c3ccc(F)cc3)o2)n1	none
CCCCc1cc(=O)oc2cc(C)cc(O)c12	none (no result: CaV13 FRET inh, Runt-CBFb FRET)
CCOC(=O)c1c[nH]c2nc(C)ccc2c1=O	RanGTP-Impb inh 24
C/C(=N\N=C(N)N)c1ccc(C)c(C)c1	LANA-H2B inh 15
CCOC(=O)C1CCCN(c2c(NCCCN(CC)c3ccccc3)c(=O)c2=O)C1 (stereo not given)	LANA-H2B inh 17
CCOC(=O)c1sc(Nc2nc3ccc(OC)cc3s2)cc1C	Runt-SMMHC FRET 62
N#Cc1ccccc1S(=O)(=O)N1CCN(C(=O)c2cc(=O)[nH]c3ccccc23)CC1	none (no result: RanGTP-Impb inh, Runt-SMMHC FRET, Runt-CBFb FRET)
O=C(COC(=O)/C=C/c1ccc(OC(F)F)cc1)NC(=O)NCc1ccccc1	none (no result: RanGTP-Impb inh, Runt-SMMHC FRET, Runt-CBFb FRET)
CCc1nc(CN2CCN(Cc3ccc(F)c(F)c3)C(CCO)C2)c(C)[nH]1 (stereo not given)	none
COc1ccc(C2c3c(n[nH]c3C)CC(C)(O)C2C(C)=O)cc1OC (stereo not given)	RanGTP-Impb inh inconclusive, LANA-H2B inh 10.1
COc1ccc(C2C=C(C)Nc3ncnn32)cc1 (stereo not given)	none (no result: Runt-SMMHC FRET, Runt-CBFb FRET)
COCCn1c(=NC(=O)c2ccc3c(c2)OCO3)c(C#N)cc2c(=O)n3cccc(C)c3nc21	RanGTP-Impb inh 43, Runt-SMMHC FRET 118, Runt-CBFb FRET 105 (no result: CaV13 FRET inh, LANA-H2B inh, HDAC3 inhib)
CCOc1ccc(NC(=O)CSc2nnnn2C2CCCC2)cc1	none (no result: Runt-SMMHC FRET, Runt-CBFb FRET)
CC(=Nc1cccc(C)c1)c1sc2ccccc2c1O	RanGTP-Impb inh 25.8, Runt-SMMHC FRET 67.6 (no result: CaV13 FRET inh)
Cc1cc(C)c(NS(=O)(=O)c2ccc3c(c2)NC(=O)C(C)C(=O)N3)c(C)c1 (stereo not given)	none (no result: Runt-SMMHC FRET, Runt-CBFb FRET)
COc1ccc(N2CCN(C(=O)CSc3nnc(-c4ccco4)n3C)CC2)cc1	none
CN(CCCN1CCOCC1)C(=O)c1cc(COc2c(F)cccc2F)on1	none (no result: Runt-SMMHC FRET, Runt-CBFb FRET)
COc1ccc(/C=C(/NC(=O)c2ccccc2)C(=O)NCCCn2ccnc2)cc1OC	none (no result: Runt-SMMHC FRET, Runt-CBFb FRET)
